Test results published in ChEMBL document CHEMBL4007410, “Fluorinated Chaperone-β-Cyclodextrin Formulations for β-Glucocerebrosidase Activity Enhancement in Neuronopathic Gaucher Disease” (J Med Chem, 2017).
Calls of active or inactive are those of the source. The calls are words filed in the database; no cut-off is given here.

What was measured:
[1] = target: T1, Beta-galactosidase (Homo sapiens) (UniProt P16278); experiment: Inhibition of human lysosomal beta-galactosidase assessed as formation of 4-methylumbelliferone from 4-methylumbelliferyl beta-D-galactopyranoside up to 200 uM by luminescence spectrophotometry
T1 sequence (whole entry): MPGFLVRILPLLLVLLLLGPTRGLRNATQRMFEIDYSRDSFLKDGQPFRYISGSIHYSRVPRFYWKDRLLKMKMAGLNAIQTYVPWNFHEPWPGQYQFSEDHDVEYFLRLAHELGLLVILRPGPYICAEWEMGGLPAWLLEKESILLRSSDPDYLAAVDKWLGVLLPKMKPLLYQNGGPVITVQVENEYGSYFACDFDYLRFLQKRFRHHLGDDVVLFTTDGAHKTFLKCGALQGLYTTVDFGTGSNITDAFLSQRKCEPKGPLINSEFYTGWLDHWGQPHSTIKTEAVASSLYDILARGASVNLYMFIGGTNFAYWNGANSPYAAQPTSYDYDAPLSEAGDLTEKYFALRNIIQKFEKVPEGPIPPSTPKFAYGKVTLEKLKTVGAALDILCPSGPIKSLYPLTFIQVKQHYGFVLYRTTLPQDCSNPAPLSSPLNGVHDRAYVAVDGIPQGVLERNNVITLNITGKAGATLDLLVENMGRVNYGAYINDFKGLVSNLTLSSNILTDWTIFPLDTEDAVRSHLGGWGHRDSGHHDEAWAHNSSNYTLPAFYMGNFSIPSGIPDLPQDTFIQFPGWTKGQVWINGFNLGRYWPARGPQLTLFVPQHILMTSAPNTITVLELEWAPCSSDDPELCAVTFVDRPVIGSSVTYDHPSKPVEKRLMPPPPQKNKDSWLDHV
Summary of the method: (§1)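 Cells were scraped into ice-cold water (10⁶ cells/mL), sonicated and centrifuged, and protein was quantified. Lysate in 0.1% Triton X-100 was incubated at 37 °C with the matching 4-MU-conjugated glycoside in 0.1 M citrate, pH 4.5, with increasing chaperone or βCD-complex concentrations up to 200 μM. Reactions were stopped with glycine-NaOH, pH 10.7, and read at ex 340/em 460 nm.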

[2] = target: T2, Lysosomal acid glucosylceramidase (Homo sapiens, UniProt P04062); experiment: Inhibition of human GCase assessed as formation of 4-methylumbelliferone from […] at pH 7 by luminescence spectrophotometry
T2 sequence (P04062 whole entry): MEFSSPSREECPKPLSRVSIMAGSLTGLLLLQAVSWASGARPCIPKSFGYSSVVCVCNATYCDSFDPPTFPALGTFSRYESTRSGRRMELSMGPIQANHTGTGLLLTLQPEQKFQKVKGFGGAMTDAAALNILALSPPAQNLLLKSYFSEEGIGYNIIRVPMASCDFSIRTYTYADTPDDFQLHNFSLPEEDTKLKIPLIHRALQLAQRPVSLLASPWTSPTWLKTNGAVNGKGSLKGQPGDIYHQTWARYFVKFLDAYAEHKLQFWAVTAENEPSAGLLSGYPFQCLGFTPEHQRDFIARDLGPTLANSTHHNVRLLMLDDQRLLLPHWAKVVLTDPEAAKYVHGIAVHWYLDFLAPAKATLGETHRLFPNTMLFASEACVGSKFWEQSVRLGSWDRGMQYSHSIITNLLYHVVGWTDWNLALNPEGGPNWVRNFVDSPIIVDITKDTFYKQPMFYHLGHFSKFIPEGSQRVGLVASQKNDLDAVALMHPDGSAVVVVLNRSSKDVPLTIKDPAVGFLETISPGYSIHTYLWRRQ

[3] = species on record: Homo sapiens; experiment: Inhibition of human lysosomal beta-hexosaminidase assessed as formation of 4-methylumbelliferone from 4-methylumbelliferyl N-acetyl-beta-D-glucosaminide up to 200 uM by luminescence spectrophotometry; summary of the method: as §1
[4] = tested on: Aspergillus niger; experiment: Inhibition of Aspergillus niger amyloglucosidase at 2 mM using beta-D-glycopyranoside after 10 to 30 mins in presence of beta-cyclodextrin by spectrophotometry
Summary of the method: (§2)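 Commercial glycosidases were assayed with o-nitrophenyl (E. coli β-galactosidase) or p-nitrophenyl glycoside substrate near KM. Buffer was phosphate, or phosphate-citrate for mannosidases and amyloglucosidase, at each enzyme's optimal pH. Enzyme was added last. Incubation ran 10-30 min at 37 °C (55 °C for amyloglucosidase), then was quenched with 1 M Na2CO3 and read at A405. Free compounds were tested up to 1 mM; 1:1 βCD complexes up to 2 mM.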

[5] = species on record: Homo sapiens; experiment: Inhibition of human lysosomal beta-hexosaminidase assessed as formation of 4-methylumbelliferone from 4-methylumbelliferyl N-acetyl-beta-D-glucosaminide up to 200 uM in presence of beta-cyclodextrin by luminescence spectrophotometry; summary of the method: as §1
[6] = species on record: Homo sapiens; experiment: Inhibition of human lysosomal alpha-galactosidase assessed as formation of 4-methylumbelliferone from 4-methylumbelliferyl alpha-D-galactopyranoside up to 200 uM by luminescence spectrophotometry; summary of the method: as §1
[7] = species on record: Homo sapiens; experiment: Chaperone activity assessed as enhancement of GCase N370S/84GG mutant enzyme in fibroblasts derived from type 1 gaucher disease patient […] prior to addition of 4-methylumbelliferyl beta-D-glucopyranoside as substrate in presence of beta-cyclodextrin by luminescence spectrophotometry relative to control
[8] = target: T2, Lysosomal acid glucosylceramidase; experiment: Inhibition of human GCase assessed as formation of 4-methylumbelliferone from […] at pH 7 in presence of beta-cyclodextrin by luminescence spectrophotometry
[9] = Competitive inhibition of bovine liver beta-glucosidase assessed as formation of 4-methylumbelliferone from 4-methylumbelliferyl […] in presence of beta-cyclodextrin by Lineweaver-Burk Plot analysis; set-up: species or system Bos taurus
[10] = tested on: Escherichia coli; experiment: Inhibition of Escherichia coli beta-galactosidase 2 mM using beta-D-glycopyranoside after 10 to 30 mins in presence of beta-cyclodextrin by spectrophotometry; summary of the method: as §2
[11] = target: Lysosomal alpha-glucosidase (Homo sapiens) (UniProt P10253); experiment: Inhibition of human lysosomal alpha-glucosidase assessed as formation of 4-methylumbelliferone from 4-methylumbelliferyl alpha-D-glucopyranoside by luminescence spectrophotometry; summary of the method: as §1

| SMILES | inhibition [1] | Ki [2] | inhibition [3] | inhibition [4] | inhibition [5] | inhibition [6] | fold change (FC) [7] | Ki [8] | Ki [9] | inhibition [10] | inhibition [11] |
| --- | --- | --- | --- | --- | --- | --- | --- | --- | --- | --- | --- |
| O=C(CCC(F)(F)C(F)(F)C(F)(F)C(F)(F)F)NCCCCNC(=S)N1[C@@H]2CO[C@H]1[C@H](O)[C@@H](O)[C@@H]2O | inactive | 35 µM | inactive | inactive | Active | inactive | 1.5 to 1.7 | 0.3 µM | 1.3 µM | inactive | inactive |
| O=C(CCC(F)(F)C(F)(F)C(F)(F)C(F)(F)C(F)(F)C(F)(F)F)NCCCCNC(=S)N1[C@@H]2CO[C@H]1[C@H](O)[C@@H](O)[C@@H]2O | inactive | 11.9 µM | inactive | inactive | Active | inactive |  | 0.09 µM | 0.13 µM | inactive | inactive |
| O=C(CCC(F)(F)C(F)(F)C(F)(F)C(F)(F)F)NCCCCCCCCCNC(=S)N1[C@@H]2CO[C@H]1[C@H](O)[C@@H](O)[C@@H]2O | inactive | 9.3 µM | inactive | inactive | Active | inactive | 1.5 to 1.7 | 0.9 µM | 0.26 µM | inactive | inactive |
| O=C(CCC(F)(F)C(F)(F)C(F)(F)C(F)(F)C(F)(F)C(F)(F)F)NCCCCCCCCCNC(=S)N1[C@@H]2CO[C@H]1[C@H](O)[C@@H](O)[C@@H]2O | inactive | 4.1 µM | inactive | inactive | Active | inactive | 1.5 to 1.7 | 0.6 µM | 2.5 µM | inactive | inactive |
